Molecules are shown by their SMILES.

By inhibition is commonly meant the change of the read-out against control, counted positive when it falls. The IC50 is the concentration needed to halve the response being measured. Low readings indicate greater potency in that assay, high ones weaker potency in that assay.

The nature of data set [1]: Chemical stability. The conditions noted are these: hydrolysis of the linkage to saccharin moiety.
For data set [2], the system named is four human PYK isoenzymes. Nature of the data set: Irreversible inhibition of human PYK isoenzymes. Type of data set: biochemical.
Data set [3] has as its target rabbit lactate dehydrogenase (Oryctolagus cuniculus, UniProt P13491). Kind of data set: Inhibition of coupling enzyme lactate dehydrogenase. Format: biochemical. The conditions noted are these: active-site Lys56.
Data set [4] addresses LmPYK (Leishmania mexicana, UniProt Q27686). Nature of the data set: PYK inhibitor assay. Type of data set: biochemical. A digest of the protocol:
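Pre-incubation mix held at 25 °C: LmPYK 1.6 U/mL, 0.4 mM PEP, 3.2 U/mL lactate dehydrogenase and 0.2 mM NADH in 50 mM TEA pH 7.2, 100 mM KCl, 3 mM MgCl2, 10% glycerol. Test compound (final 50 µM, from DMSO stock) added last; buffer-only control. Every 20 min […], an aliquot was started with 0.2 mM ADP (final). A340 decrease followed for 2 min. Initial rate expressed as % of control.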

In data set [5] the target is Lys335Arg mutant of LmPYK (Leishmania mexicana, UniProt Q27686, K336R). Nature of the data set: PYK inhibitor assay with Lys335Arg mutant. Format: biochemical. The conditions noted are these: 50 µM DBS, 0.4 mM PEP, identical assay conditions to wild-type.
In data set [6] the target is HsRPYK (Homo sapiens, UniProt P30613). Nature of the data set: Inhibition of HsRPYK. Format: biochemical.
A short description of data set [7]: Solubility. The conditions noted are these: relative to original screening hit NCGC00186526. Format: physicochemical.
The target in data set [8] is wild-type LmPYK (Leishmania mexicana, UniProt Q27686). Kind of data set: qHTS / LmPYK activity assay. Format: biochemical.

Sequence of HsRPYK (P30613 whole entry): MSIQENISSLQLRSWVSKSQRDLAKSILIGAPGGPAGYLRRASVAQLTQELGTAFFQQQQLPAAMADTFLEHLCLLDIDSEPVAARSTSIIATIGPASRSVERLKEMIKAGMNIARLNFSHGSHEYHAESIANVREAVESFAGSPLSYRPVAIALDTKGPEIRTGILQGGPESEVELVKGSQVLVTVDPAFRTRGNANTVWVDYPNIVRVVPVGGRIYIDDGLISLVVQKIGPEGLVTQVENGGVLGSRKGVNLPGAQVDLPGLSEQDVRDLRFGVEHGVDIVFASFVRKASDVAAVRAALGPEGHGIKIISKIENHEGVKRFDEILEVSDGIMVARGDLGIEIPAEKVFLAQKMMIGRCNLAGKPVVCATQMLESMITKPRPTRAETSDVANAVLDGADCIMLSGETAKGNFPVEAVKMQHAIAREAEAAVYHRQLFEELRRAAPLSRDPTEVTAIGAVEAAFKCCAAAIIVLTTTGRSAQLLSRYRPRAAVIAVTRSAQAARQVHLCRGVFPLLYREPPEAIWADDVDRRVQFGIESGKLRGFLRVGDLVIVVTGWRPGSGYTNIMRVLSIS

Turning to `O=C(O)c1ccc(SC2=NS(=O)(=O)c3ccccc32)cc1` [DBS, 4-[(1,1-dioxo-1,2-benzothiazol-3-yl)sulfanyl]benzoic acid], the stability entry in data set [1] is “improved stability and solubility profiles”. Besides, the irreversible inhibition entry in data set [2] was “irreversibly inhibited”. In addition, in data set [3], the “inhibition of rabbit lactate dehydrogenase” value was “inability of DBS to inhibit”. In data set [4] (50 µM DBS, 25 °C), the “time to maximal inhibition” value is recorded as ~ 250 min. In addition, the inhibition at 50 µM in data set [4] (read-out: Maximal inhibition) was around 80%. For the same compound, the “change in activity over time” value in data set [5] was “essentially no change in activity over time”. The same compound showed an IC50 in data set [6] of 8 µM. Further, the solubility entry in data set [7] is “improved stability and solubility profiles”.

`Cc1ccc(C)c(OC2=NS(=O)(=O)c3ccccc32)c1` [NCGC00186526]: the IC50 in data set [8] is 10 µM.

With `Cc1ccc(C)c(SC2=NS(=O)(=O)c3ccccc32)c1` [NCGC00188411], the stability result in data set [1] was “Stable”. Also, in data set [8], half-maximal inhibition (IC50) was put at 5 µM.

Source of the values: paper PMC3498827 (The Biochemical journal, 2012).
